Screens deposited in PubChem by The Scripps Research Institute Molecular Screening Center.
ABHD4 inh – inhibits mouse alpha/beta hydrolase domain 4; 370,000 tested, 0.54% active; AID 720543; inhibition, % at 8.92 µM; purified mABHD4, FP-Rh probe fluorescence polarization; Q8VD66;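 active = inhibition exceeding the mean over every tested compound plus 3 SD, cut at about 30% in these data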;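 note: 0% = plate median of compound wells and 100% = S159A mutant with DMSO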
Target sequence (Q8VD66 whole entry, looked up, the tested form may be a part): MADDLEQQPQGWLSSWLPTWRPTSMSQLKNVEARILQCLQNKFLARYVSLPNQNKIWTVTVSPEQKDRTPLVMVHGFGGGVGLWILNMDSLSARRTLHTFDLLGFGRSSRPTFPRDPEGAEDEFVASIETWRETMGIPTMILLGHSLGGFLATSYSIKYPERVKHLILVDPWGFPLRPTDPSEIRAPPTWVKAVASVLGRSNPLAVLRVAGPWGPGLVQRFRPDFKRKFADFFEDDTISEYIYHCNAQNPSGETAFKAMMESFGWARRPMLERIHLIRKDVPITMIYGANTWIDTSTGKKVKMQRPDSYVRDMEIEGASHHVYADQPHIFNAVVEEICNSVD
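system = mouse ABHD4 enzyme, wild type | medium = HEPES pH 7.0, NaCl, Pluronic buffer | also added = FP-Rh probe | incubation = Enzyme–compound pre-incubation 45 min, then probe 60 min, both 25 °C | technique = fluorescence polarization, excitation 525 nm, emission 598 nm, BODIPY TMR filters | controls = S159A mutant high control, sample median low control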
HTRA1 inhibitor – blocks human HTRA1 serine peptidase; Q92743; recombinant HTRA1, FP-rhodamine activity-based probe, fluorescence polarization; inhibition, % at 5.96 µM; 340,000 tested, 0.5% active; in the data active = inhibition above about 36%;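 note: 0% = enzyme with DMSO and 100% = wells lacking enzyme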
TCR CD3 inh – inhibitors of human TCR-CD3 interaction; 360,000 tested, 0.37% active; inhibition, % at 9.4 µM; TAMRA-labeled TCR probe fluorescence, biochemical; in the data active = inhibition above about 19%;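 note: recombinant mutant TCR 2C K166C tagged with TAMRA read by polarization; 0% = receptor in buffer alone and 100% = receptor with positive control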
SIAE inh – blocks human sialic acid acetylesterase. Q9HAT2. 370,000 tested, 0.69% active. SIAE FP-Rh probe binding, fluorescence polarization. AID 1053197. inhibition, % at 9.66 µM;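 active = inhibition above a cutoff: mean of compounds within the control limits plus 3 SD of those, cut at about 17% in these data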;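 note: 0% = plate median of compound wells and 100% = probe without SIAE protein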
PRMT1 FP inh – blocks human protein arginine methyltransferase 1 | Q99873 | recombinant PRMT1, activity-based probe fluorescence polarization | inhibition, % at 2.79 µM | 370,000 tested, 1.3% active | AID 652257;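 active = inhibition above about 21% made by adding two undisclosed values, limit read from the data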
ABHD4 confirm – ABHD4 (mouse) inhibition, FP confirmation. shares compounds with ABHD4 inh. purified mABHD4, FP-Rh probe fluorescence polarization. inhibition, % at 8.92 µM. 1,800 tested, 55% active;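 active = mean inhibition across replicates above the hit cutoff set in the primary screen, cut at about 30% in these data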;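 note: 0% = wild-type ABHD4 with DMSO and 100% = catalytically dead S159A mutant with DMSO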
Numbers without * were called inactive; / = no result shown; + = active, no number; ! = not confirmed by another sample. Most compounds without a hit are left out; they make up all but 2.5% or so of the library.

SMILES	ABHD4 inh	HTRA1 inhibitor	TCR CD3 inh	SIAE inh	PRMT1 FP inh	ABHD4 confirm
N[C@@H](Cc1cc(I)c(O)c(I)c1)C(=O)O	51*	31	14	-17	19	80*
COC(=O)C1CN(Cc2ccc(F)cc2)CCS(=O)(=O)N1Cc1cn(Cc2ccc(C)cc2)nn1 (centres undefined)	7	/	/	4	0	/
CCCCNC(=O)Cn1cnc2c(cnn2-c2ccc(C)cc2)c1=O	-1	-2	3	4	-1	/
CCC(C)Sc1cccc(-c2nc3ccc(C)cn3c2NCc2ccccc2)c1 (centres undefined)	36*!	-22	-3	5	1	32*
O=C1c2ccccc2C(=O)c2cc(S(=O)(=O)Nc3ccccc3)ccc21	40*	8	-2	5	-1	53*
C=CCN1C(=O)[C@H](CC(=O)N2CCC(c3ccccc3)CC2)[C@@]2(C(=O)OCC)CCCC=C12	-4	/	/	-2	-5	/
COc1ccc(NS(=O)(=O)c2ccc(NS(=O)(=O)c3cccc(C(=O)O)c3)cc2)cc1	2	14	-5	-4	3	/
COc1ccc(-c2ncccc2O)cc1	-7	0	-4	1	2	/
CCCc1cc(=O)[nH]c2nnc(SCC(=O)NC3CCCC3)n12	-4	1	4	5	-3	/
O=C(Nc1ncccc1O)c1c(O)c2ccccc2[nH]c1=O	39*	2	2	8	4	12
CC(C(=O)O)N1C(=O)/C(=C/C=C/c2ccco2)SC1=S (centres undefined)	37*	28	2	5	56*	15
Cc1ccc2c(c1)C(CS(=O)(=O)NC1CCCC1)NC2 (centres undefined)	0	/	/	-2	-3	/
O=C(NCc1cccs1)C(Cc1ccccc1)n1cccc1 (centres undefined)	-6	-2	-5	-6	7	/
O=C1/C(=C/c2ccc(O)c(O)c2)Oc2cc(O)ccc21	20	-38	-8	-74	5	/
O=C(O)c1ccc(Cl)c(S(=O)(=O)Nc2ccccc2Cc2ccccc2)c1	30*	-9	-2	-10	2	28
O=C(O)C1Cn2c(nc3c(c2=O)C2(CCCC2)Cc2ccccc2-3)S1 (centres undefined)	42*	4	-1	2	-2	42*
C=CCOc1ccc(C(c2c(C(=O)O)[nH]c3ccccc23)c2c(C(=O)O)[nH]c3ccccc23)cc1	55*	10	5	2	3	53*
COc1cccc(CNc2cccc3cccnc23)c1O	34*	34	-7	6	-1	12
O=C(c1cccc(Cl)c1)N1CCC2CC1c1cc(-c3ccccc3)ccc12 (centres undefined)	-3	-33	2	-4	-2	/
CNC[C@@H](CC1CCCCC1)NC[C@H](CC(C)C)NCCc1cccc(C(F)(F)F)c1	31*	5	-5	-3	2	52*
O=C1C(=O)N(Cc2ccc(-c3ccc(F)nc3)cc2)c2ccc(OC(F)(F)F)cc21	11	/	/	-1	2	/
CC(C)C[C@@H]1COc2cccc(N3CCSCC3)c2S(=O)(=O)N1C	0	/	/	0	-2	/
CC(C)CC(=O)Nc1ccc(C(=O)COC(=O)C2=COCCO2)cc1	95*	-6	-3	12	7	5
N=C1c2c(cc(=O)n3c2[nH]c2ccccc23)CN1CCN1CCOCC1	31*	26	-2	13	6	13
COC(=O)[C@]12C[C@H](CC(=O)N3CCC(c4ccccc4)CC3)C(=O)N(Cc3ccccc3)C1=C[C@H](C(C)(C)C)O[C@@H]2C	0	/	4	0	2	/
SMILES	ABHD4 inh	HTRA1 inhibitor	TCR CD3 inh	SIAE inh	PRMT1 FP inh	ABHD4 confirm
O=[N+]([O-])c1c(NCCCO)cc(Sc2ccc(Cl)cc2)c2nonc12	13	-1	-5	-2	14	/
O=[N+]([O-])c1cccc(NN=Nc2ccccc2)c1	7	4	-6	3	4	/
Nc1cc2c(cc1[N+](=O)[O-])-c1ccccc1C2=NO	49*	9	-6	-15	1	21
O=C(NNC(=O)c1nc2ccccc2[nH]1)OCc1ccccc1	36*	3	0	5	-2	13
Cc1cccc(C(=O)Nc2sc(-c3ccccc3)cc2C(=O)O)c1	51*	-11	-6	-78	8	53*
CSc1ccc(C2C(C#N)=C(N)Oc3c2ccc(=O)c2c(C)oc(C)c32)cc1 (centres undefined)	19	36	1	6	7	/
O=C(Nc1cc([N+](=O)[O-])ccc1O)c1ccc2c(c1)C(=O)N(Cc1ccco1)C2=O	38*	4	13	2	8	51*
CCNC(=S)NNC(=O)c1cccn(Cc2ccc(Cl)cc2)c1=O	14	20	12	1	2	/
O=C(C1CCCCC1)N1CCN(c2ccccc2F)CC1	45*	-2	5	2	-2	2
CN(c1ccc(O)cc1)c1nc(O)c(C2=c3ccccc3=NC2=O)s1	43*	7	-3	2	6	65*
CC(=O)Oc1ccc2c(=O)c(Oc3ccccc3)c(C)oc2c1OC(C)=O	42*	34	-6	-6	15	-8
N#Cc1cccc(CNCC(=O)N2CCC3(CC2)OCCO3)c1	5	/	/	-6	-10	/
O=C(CN1CCCc2ccccc21)NCc1ccccc1F	6	/	/	2	2	/
CCc1cc2c(=O)n(Cc3ccco3)c(SCC(=O)NCC3CCCO3)nc2s1 (centres undefined)	0	1	0	0	3	/
Cc1cc(C(=O)O)ccc1-n1c(C)cc(/C=C(/C#N)C(=O)Nc2ccccc2)c1C	46*	/	4	-1	9	3
Cc1c(C)n2c(SCC(=O)NC3CCCCC3)nnc2[nH]c1=O	31*	6	-4	-2	3	5
COC(=O)C1CCCN(C(=O)C(Cc2ccc3c(c2)OCO3)NC(C)=O)C1 (centres undefined)	-2	/	/	-1	-1	/
CC1=C([N+](=O)[O-])C(c2ccccc2)C2=C(N1)c1ccccc1C2=O (centres undefined)	19	21	-4	9	9	/
CC1(C)CC(=O)C2=C(C1)Nc1cc(Cl)ccc1S2	10	6	0	5	3	/
COc1cccc(C(=O)CC(=O)C(=O)Nc2cc(OC)ccc2OC)c1	32*	2	-6	2	20	8
C/C(=N\Nc1cccc(C(=O)O)c1)c1cc2ccccc2o1	32*	2	-8	1	8	30*
